Measurements from ChEMBL document CHEMBL4049439, “Synthesis and Characterization of Tetrahydropyran-Based Bacterial Topoisomerase Inhibitors with Antibacterial Activity against Gram-Negative Bacteria” (J Med Chem, 2017).
Activity calls are given as the source filed them. No cut-off for these calls is given here.

Tests used:
[1] = Volume of distribution at steady state in NMRI mouse at 10 mg/kg, iv by LC-MS/MS analysis; type: ADME, organism-based; details: in vivo, read-out: Vdss
Outline: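 Mice received a single dose of 10 mg/kg intravenously, or 120 mg/kg subcutaneously for one compound. Clearance, Vdss, half-life, unbound fraction and dose-normalized AUC were derived from plasma exposure.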

[2] = Inhibition of wild-type Escherichia coli DNA gyrase supercoiling activity using relaxed pBR322 DNA as substrate by ethidium bromide based agarose gel electrophoresis
Mus musculus [3] = assay: Dose normalized unbound AUC in NMRI mouse at 10 mg/kg, iv by LC-MS/MS analysis; type: ADME, organism-based; details: in vivo
Outline: (§1)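 Mice dosed iv at 10 mg/kg or sc at 120 mg/kg. AUC normalized to dose (μg·h/(mL·dose)). Unbound AUC derived using fraction unbound. Clearance, Vdss and terminal half-life also derived.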

Klebsiella pneumoniae [4] = assay: Antibacterial activity against Klebsiella pneumoniae ATCC 43816 by CLSI broth microdilution method; type: functional
Staphylococcus aureus [5] = assay: Antibacterial activity against methicillin/quinolone-resistant Staphylococcus aureus A-1171 by CLSI broth microdilution method; type: functional
[6] = Inhibition of wild-type Pseudomonas aeruginosa DNA topoisomerase-4 mediated supercoiled pBR322 DNA relaxation by ethidium bromide based agarose gel electrophoresis
Mus musculus [7] = assay: Dose normalized AUC in NMRI mouse at 10 mg/kg, iv by LC-MS/MS analysis; type: ADME, organism-based; details: in vivo
Pseudomonas aeruginosa = assay: Antibacterial activity against Pseudomonas aeruginosa ATCC 27853 by CLSI broth microdilution method; type: functional
Staphylococcus aureus [8] = assay: Antibacterial activity against methicillin-sensitive Staphylococcus aureus A-1178 infected in cyclophosphamide-induced neutropenic NMRI mouse model assessed as log reduction in colony forming units in thighs at 40 mg/kg, sc treated 2 hrs post infection measured 22 hrs post dose; type: functional
Outline: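 Neutropenic mouse thigh model infected with a methicillin-sensitive S. aureus strain, subcutaneous dosing. Thigh CFU measured 24 h post-infection (22 h post-treatment). Net log reduction given against CFU at treatment start.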

[9] = Inhibition of wild-type Escherichia coli DNA topoisomerase-4 mediated supercoiled pBR322 DNA relaxation by ethidium bromide based agarose gel electrophoresis
Klebsiella pneumoniae [10] = assay: Antibacterial activity against Klebsiella pneumoniae ATCC 43816 infected in cyclophosphamide-induced neutropenic NMRI mouse model assessed as reduction in colony forming units in thighs at 30 mg/kg, sc treated 2 hrs post infection measured 5.5 hrs post dose; type: functional, organism-based
Outline: (§2)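 Neutropenic murine thigh infection with a K. pneumoniae strain, single subcutaneous dose. Thigh CFU read 7.5 h post-infection (5.5 h after treatment, covering the dosing interval). Net log change computed against CFU at start of treatment.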

[11] = Inhibition of wild-type Acinetobacter baumannii DNA topoisomerase-4 mediated supercoiled pBR322 DNA relaxation by ethidium bromide based agarose gel electrophoresis
[12] = Fraction unbound in NMRI mouse at 10 mg/kg, iv by rapid equilibrium dialysis; type: ADME, organism-based; details: plasma; outline: as §1
Staphylococcus aureus [13] = assay: Antibacterial activity against methicillin-sensitive Staphylococcus aureus A-1178 by CLSI broth microdilution method; type: functional
Acinetobacter baumannii = assay: Antibacterial activity against fluoroquinolone-resistant Acinetobacter baumannii T6474 by CLSI broth microdilution method; type: functional
[14] = Inhibition of wild-type Acinetobacter baumannii DNA gyrase supercoiling activity using relaxed pBR322 DNA as substrate by ethidium bromide based agarose gel electrophoresis
Staphylococcus aureus [15] = assay: Antibacterial activity against Staphylococcus aureus ATCC 29213 by CLSI broth microdilution method; type: functional
[16] = Inhibition of wild-type Pseudomonas aeruginosa DNA gyrase supercoiling activity using relaxed pBR322 DNA as substrate by ethidium bromide based agarose gel electrophoresis
Escherichia coli = assay: Antibacterial activity against wild-type Escherichia coli ATCC 25922 by CLSI broth microdilution method; type: functional
[17] = Terminal half-life in NMRI mouse at 10 mg/kg, iv by LC-MS/MS analysis; type: ADME, organism-based; details: in vivo, read-out: beta t1/2 (converted); outline: as §1
Staphylococcus aureus [18] = assay: Antibacterial activity against methicillin/quinolone-resistant Staphylococcus aureus A-1171 infected in cyclophosphamide-induced neutropenic NMRI mouse model assessed as log reduction in colony forming units in thighs at 40 mg/kg, sc treated 2 hrs post infection measured 22 hrs post dose; type: functional
Outline: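 Neutropenic murine thigh infection with MRSA. A single subcutaneous dose of 40 mg/kg was given. Thigh CFU were counted 24 h postinfection (22 h post-treatment). The net change in bacterial load is given in log units relative to CFU at the start of treatment.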

Klebsiella pneumoniae [19] = assay: Antibacterial activity against Klebsiella pneumoniae ATCC 43816 infected in cyclophosphamide-induced neutropenic NMRI mouse model assessed as log reduction in colony forming units in thighs at 90 mg/kg, sc treated 2 hrs post infection measured 5.5 hrs post dose; type: functional; outline: as §2

COc1ccc2ncc(F)c(CC(N)[C@@H]3CC[C@@H](NCc4ccc5c(n4)NC(=O)CO5)CO3)c2n1 (mixture of isomers)
Vd [1]: 6 L/kg | IC50 [2]: 125 nM | fAUC/dose (Mus musculus [3]): 40 µg·h/mL | MIC (Klebsiella pneumoniae [4]): 0.125 µg/mL | MIC (Staphylococcus aureus [5]): 0.03 µg/mL | IC50 [6]: 30 nM | AUC/dose (Mus musculus [7]): 260 ng·h/mL | MIC (Pseudomonas aeruginosa): 4 µg/mL | Activity (Staphylococcus aureus [8]): 2 log10CFU | IC50 [9]: 30 nM | Activity (Klebsiella pneumoniae [10]): inactive | IC50 [11]: 30 nM | fraction unbound [12]: 0.154 | MIC (Staphylococcus aureus [13]): 0.06 µg/mL | MIC (Acinetobacter baumannii): 0.25 µg/mL | IC50 [14]: 125 nM | MIC (Staphylococcus aureus [15]): 0.03 µg/mL | IC50 [16]: 30 nM | MIC (Escherichia coli): 0.25 µg/mL | half-life [17]: 1.2 h | Activity (Staphylococcus aureus [18]): 1 log10CFU | Activity (Klebsiella pneumoniae [19]): 1 log10CFU
